The source of these data is ChEMBL document CHEMBL4145586, “Hinduchelins A-D, Noncytotoxic Catechol Derivatives from Streptoalloteichus hindustanus” (J Nat Prod, 2018).

Active and inactive are the calls of the source. The rule behind the calls is not given here.

One data set concerns HL-60. In words: Cytotoxicity against human HL60 cells assessed as effect on cell viability at 50 uM after 48 hrs by MTT assay. It is filed as cell-based. As to conditions: hl-60, 48 h.
The next data set has as its system A549. In words: Cytotoxicity against human A549 cells assessed as effect on cell viability at 50 uM after 48 hrs by MTT assay. The class given is cell-based. The settings on record: a549, 48 h.
The nature of data set [1]: Metal chelating activity assessed as iron-compound complex formation by measuring increase in pyoverdine production in Pseudomonas aeruginosa PAO1 at 50 uM by fluorescence assay. The method in brief: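 PAO1 grown overnight in LB broth at 37 °C with shaking, then diluted to OD600 0.02 in ABTGC medium. Pyoverdine fluorescence was read on a plate reader, normalized to OD600 and reported as relative fluorescence units.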

In a further data set the test system is MCF7. In words: Cytotoxicity against human MCF7 cells assessed as effect on cell viability at 50 uM after 48 hrs by MTT assay. The class given is cell-based. As to conditions: mcf7, 48 h.
A further data set concerns SW480. In words: Cytotoxicity against human SW480 cells assessed as effect on cell viability at 50 uM after 48 hrs by MTT assay. The settings on record: sw480, 48 h. The class given is cell-based.
For the next data set, the system named is SMMC-7721. In words: Cytotoxicity against human SMMC7721 cells assessed as effect on cell viability at 50 uM after 48 hrs by MTT assay. It is filed as cell-based. As to conditions: smmc-7721, 48 h.

For the compound `COc1cccc(-c2nc(C(=O)NCCc3ccccc3)c(C)o2)c1O`, the Activity entry with HL-60, in the data set on A549, with MCF7, with SW480 and with SMMC-7721 was “Non-Toxic” each time. For the same compound, the result in data set [1] was Active.
As to `COc1cccc(-c2nc(C(=O)NCCc3ccccc3O)c(C)o2)c1OC`, the Activity entry in the data set with HL-60, in the data set with A549, in the data set with MCF7, in the data set on SW480 and with SMMC-7721 was “Non-Toxic” throughout.
Consider `COc1cccc(-c2nc(C(=O)NC[C@@H](O)c3ccccc3)c(C)o2)c1OC`, for which the Activity entry with HL-60, in the data set on A549, in the data set on MCF7, with SW480 and in the data set on SMMC-7721 was “Non-Toxic” throughout.
On to `COc1cccc(-c2nc(C(=O)NCCc3ccccc3O)c(C)o2)c1O`, for which the Activity entry in the data set on HL-60, in the data set on A549, in the data set on MCF7, in the data set with SW480 and in the data set with SMMC-7721 was “Non-Toxic” throughout.
